Assay results reported in ChEMBL document CHEMBL4725223, “Structure-activity relationship studies on the inhibition of the bacterial translation of novel Odilorhabdins analogues” (Bioorg Med Chem, 2020).
≈ marks a conversion by molar mass, not a printed value. Starred links: 1 amine or outer side, 2 acyl side, 3 side chain; linkers in the order of their positions; H or OH if unused. Non-standard residues stand in square brackets, D forms with d. Residues, ends and D or L forms follow the SMILES beside them. Dab(3S-OH) = NC[C@H](O)[C@H](N)C(=O)O; X1 = O=C([C@@H](CCCO)N[*:1])[*:2]; ΔZArg = N=C(N)NCC/C=C(\N)C(=O)O

What was measured:
[1] = test system: Escherichia coli; test: Antibacterial activity against wild type Escherichia coli ATCC 25922 by CLSI based broth microdilution method; assay type: functional
In short: (§1)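 MIC read by CLSI broth microdilution (M07-A10) from direct colony suspension inocula. Reference strains came from ATCC: wild-type E. coli ATCC 25922 and K. pneumoniae ATCC 13883. An efflux-defective ΔtolC E. coli isogenic to ATCC 25922 was also used.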

[2] = molecular target: Bacterial 70S ribosome; test: Inhibition of ribosome-mediated translation in Cell-free Escherichia coli protein synthesis system using pCmGFP as plasmid incubated at 30 degreeC measured every 20 mins by invitro coupled transcription-translation system based fluorescence analysis; assay type: subcellular
In short: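 E. coli cell-free coupled transcription-translation; template was gfp amplified from pCmGFP and cloned into pEXP5-CT, 1 µg plasmid DNA added to start each reaction. Feed buffer added at 30 min. Run at 30 °C, fluorescence (ex 475/em 520 nm) read every 20 min. IC50 taken from the signal 1 h after feed buffer addition.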

[3] = test system: Escherichia coli; test: Antibacterial activity against efflux-defective (deltatolC) Escherichia coli ATCC 25922 by broth microdilution method; assay type: functional; in short: as §1
[4] = test system: Escherichia coli; test: Antibacterial activity against Escherichia coli by CLSI based broth microdilution method; assay type: functional; in short: as §1
[5] = test system: Klebsiella pneumoniae; test: Antibacterial activity against Klebsiella pneumoniae by CLSI based broth microdilution method; assay type: functional; in short: as §1
[6] = test system: Klebsiella pneumoniae; test: Antibacterial activity against wild type Klebsiella pneumoniae ATCC 13883 by CLSI based broth microdilution method; assay type: functional; in short: as §1

| SMILES | IC50 [2] | further results |
| --- | --- | --- |
| C[C@H](NC(=O)[C@@H](NC(=O)[C@@H](N)CCCCN)[C@@H](O)CN)C(=O)NCC(=O)N[C@H](CCCN)C(=O)N1CCC[C@H]1C(=O)N[C@@H](Cc1cnc[nH]1)C(=O)N[C@@H](CCCCN)C(=O)N/C(=C\CCNC(=N)N)C(=O)O | 0.5 µM | MIC [1]: 8 µg/mL (≈ 7.83 µM); MIC [3]: 8 µg/mL (≈ 7.83 µM); MIC90 [4]: 32 µg/mL (≈ 31.3 µM); MIC90 [5]: 8 µg/mL (≈ 7.83 µM); MIC [6]: 4 µg/mL (≈ 3.92 µM) |
| C[C@H](NC(=O)[C@@H](NC(=O)[C@@H](N)CCCCN)[C@H](O)CN)C(=O)NCC(=O)N[C@H](CCCN)C(=O)N1CCC[C@H]1C(=O)N[C@@H](Cc1c[nH]cn1)C(=O)N[C@@H](CCCCN)C(=O)N/C(=C\CCNC(=N)N)C(=O)O | > 40 µM | – |
| C[C@H](NC(=O)[C@@H](NC(=O)[C@@H](N)CCCCN)[C@@H](O)C(C)(C)N)C(=O)NCC(=O)N[C@H](CCCN)C(=O)N1CCC[C@H]1C(=O)N[C@@H](Cc1c[nH]cn1)C(=O)N[C@@H](CCCCN)C(=O)N/C(=C\CCNC(=N)N)C(=O)O | > 40 µM | – |
| CCCC[C@@H](NC(=O)CNC(=O)[C@H](C)NC(=O)[C@@H](NC(=O)[C@@H](N)CCCCN)[C@@H](O)CN)C(=O)N1CCC[C@H]1C(=O)N[C@@H](Cc1c[nH]cn1)C(=O)N[C@@H](CCCCN)C(=O)N/C(=C\CCNC(=N)N)C(=O)O | > 40 µM | – |
| C[C@H](NC(=O)[C@@H](NC(=O)[C@@H](N)CCCCN)[C@@H](O)[C@@H](C)N)C(=O)NCC(=O)N[C@H](CCCN)C(=O)N1CCC[C@H]1C(=O)N[C@@H](Cc1c[nH]cn1)C(=O)N[C@@H](CCCCN)C(=O)N/C(=C\CCNC(=N)N)C(=O)O | 10 µM | – |
| C[C@H](NC(=O)[C@@H](NC(=O)[C@@H](N)CCCCN)[C@H](C)O)C(=O)NCC(=O)N[C@H](CCCN)C(=O)N1CCC[C@H]1C(=O)N[C@@H](Cc1c[nH]cn1)C(=O)N[C@@H](CCCCN)C(=O)N/C(=C\CCNC(=N)N)C(=O)O | > 40 µM | – |
| C[C@H](NC(=O)[C@H](CO)NC(=O)[C@@H](N)CCCCN)C(=O)NCC(=O)N[C@H](CCCN)C(=O)N1CCC[C@H]1C(=O)N[C@@H](Cc1c[nH]cn1)C(=O)N[C@@H](CCCCN)C(=O)N/C(=C\CCNC(=N)N)C(=O)O | > 40 µM | – |
| C[C@H](NC(=O)[C@H](CCN)NC(=O)[C@@H](N)CCCCN)C(=O)NCC(=O)N[C@H](CCCN)C(=O)N1CCC[C@H]1C(=O)N[C@@H](Cc1c[nH]cn1)C(=O)N[C@@H](CCCCN)C(=O)N/C(=C\CCNC(=N)N)C(=O)O | 17 µM | – |
| C[C@H](NC(=O)[C@@H](NC(=O)[C@@H](N)CCCCN)[C@@H](O)[C@H](C)N)C(=O)NCC(=O)N[C@H](CCCN)C(=O)N1CCC[C@H]1C(=O)N[C@@H](Cc1c[nH]cn1)C(=O)N[C@@H](CCCCN)C(=O)N/C(=C\CCNC(=N)N)C(=O)O | > 40 µM | – |
| C[C@H](NC(=O)[C@@H](NC(=O)[C@@H](N)CCCCN)[C@@H](O)CCN)C(=O)NCC(=O)N[C@H](CCCN)C(=O)N1CCC[C@H]1C(=O)N[C@@H](Cc1c[nH]cn1)C(=O)N[C@@H](CCCCN)C(=O)N/C(=C\CCNC(=N)N)C(=O)O | 14.4 µM | – |
| CO[C@@H](CN)[C@H](NC(=O)[C@@H](N)CCCCN)C(=O)N[C@@H](C)C(=O)NCC(=O)N[C@H](CCCN)C(=O)N1CCC[C@H]1C(=O)N[C@@H](Cc1c[nH]cn1)C(=O)N[C@@H](CCCCN)C(=O)N/C(=C\CCNC(=N)N)C(=O)O | > 40 µM | – |
| CNC[C@H](O)[C@H](NC(=O)[C@@H](N)CCCCN)C(=O)N[C@@H](C)C(=O)NCC(=O)N[C@H](CCCN)C(=O)N1CCC[C@H]1C(=O)N[C@@H](Cc1c[nH]cn1)C(=O)N[C@@H](CCCCN)C(=O)N/C(=C\CCNC(=N)N)C(=O)O | 3.2 µM | MIC [1]: 64 µg/mL (≈ 61.8 µM); MIC [3]: 64 µg/mL (≈ 61.8 µM); MIC [6]: 32 µg/mL (≈ 30.9 µM) |
| C[C@H](NC(=O)[C@@H](NC(=O)[C@@H](N)CCCCN)[C@@H](O)CN)C(=O)NCC(=O)N[C@H](CCN)C(=O)N1CCC[C@H]1C(=O)N[C@@H](Cc1c[nH]cn1)C(=O)N[C@@H](CCCCN)C(=O)N/C(=C\CCNC(=N)N)C(=O)O | 36.3 µM | – |
| C[C@H](NC(=O)[C@@H](NC(=O)[C@@H](N)CCCCN)[C@@H](C)CN)C(=O)NCC(=O)N[C@H](CCCN)C(=O)N1CCC[C@H]1C(=O)N[C@@H](Cc1c[nH]cn1)C(=O)N[C@@H](CCCCN)C(=O)N/C(=C\CCNC(=N)N)C(=O)O | 26.7 µM | – |
| C[C@H](NC(=O)[C@@H](NC(=O)[C@@H](N)CCCCN)[C@@H](O)CN)C(=O)NCC(=O)N[C@](C)(CCCN)C(=O)N1CCC[C@H]1C(=O)N[C@@H](Cc1c[nH]cn1)C(=O)N[C@@H](CCCCN)C(=O)N/C(=C\CCNC(=N)N)C(=O)O | 18.1 µM | – |
| CNCCC[C@@H](NC(=O)CNC(=O)[C@H](C)NC(=O)[C@@H](NC(=O)[C@@H](N)CCCCN)[C@@H](O)CN)C(=O)N1CCC[C@H]1C(=O)N[C@@H](Cc1c[nH]cn1)C(=O)N[C@@H](CCCCN)C(=O)N/C(=C\CCNC(=N)N)C(=O)O | > 40 µM | – |
| C[C@H](N)CC[C@@H](NC(=O)CNC(=O)[C@H](C)NC(=O)[C@@H](NC(=O)[C@@H](N)CCCCN)[C@@H](O)CN)C(=O)N1CCC[C@H]1C(=O)N[C@@H](Cc1c[nH]cn1)C(=O)N[C@@H](CCCCN)C(=O)N/C(=C\CCNC(=N)N)C(=O)O | 17.9 µM | – |
| C[C@H](NC(=O)[C@@H](NC(=O)[C@@H](N)CCCCN)[C@@H](O)CN)C(=O)NCC(=O)N[C@H](CC[C@@H](C)N)C(=O)N1CCC[C@H]1C(=O)N[C@@H](Cc1c[nH]cn1)C(=O)N[C@@H](CCCCN)C(=O)N/C(=C\CCNC(=N)N)C(=O)O | > 40 µM | – |
| C[C@H](NC(=O)[C@@H](NC(=O)[C@@H](N)CCCCN)[C@@H](O)CN)C(=O)NCC(=O)N[C@H](CCCCN)C(=O)N1CCC[C@H]1C(=O)N[C@@H](Cc1c[nH]cn1)C(=O)N[C@@H](CCCCN)C(=O)N/C(=C\CCNC(=N)N)C(=O)O | > 40 µM | – |
| CC(=O)NCCC[C@@H](NC(=O)CNC(=O)[C@H](C)NC(=O)[C@@H](NC(=O)[C@@H](N)CCCCN)[C@@H](O)CN)C(=O)N1CCC[C@H]1C(=O)N[C@@H](Cc1c[nH]cn1)C(=O)N[C@@H](CCCCN)C(=O)N/C(=C\CCNC(=N)N)C(=O)O | > 40 µM | – |
| C[C@H](NC(=O)[C@@H](NC(=O)[C@@H](N)CCCCN)[C@@H](O)CN)C(=O)NCC(=O)N[C@H](CCCO)C(=O)N1CCC[C@H]1C(=O)N[C@@H](Cc1c[nH]cn1)C(=O)N[C@@H](CCCCN)C(=O)N/C(=C\CCNC(=N)N)C(=O)O (H-K[Dab(3S-OH)]AG[X1]PHK[ΔZArg]-OH) | 1.3 µM | MIC [1]: > 64 µg/mL; MIC [3]: > 64 µg/mL; MIC [6]: > 64 µg/mL |
